High-throughput results as filed in PubChem BioAssay.
NPY-Y1 antag = NPY-Y1 receptor antagonists, primary screen, cell-based; Neuropeptide Y receptor type 1 (Homo sapiens), P25929; HEK293-CNG Y1 cells, membrane potential fluorescence; NPY at EC95, then isoproterenol; inhibition, % at 3.6 µM; 200,000 compounds, 1% hits; AID 1040, 2008;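 active means inhibition above the campaign mean inhibition of all tested compounds plus 3 SD, cut at about 20% in these data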;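 further: 0% = DMSO wells given NPY plus isoproterenol and 100% = isoproterenol alone without NPY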
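Test system: HEK293 cells co-expressing NPY Y1 receptor and cyclic-nucleotide gated channel; Also added: NPY (25 nM), isoproterenol (1 µM), Ro 20-1724 (25 µM); Compound dosing: one concentration, 3.6 µM, in 0.4% DMSO; Timing: dye 3 h, compound 60 min room temperature, stimulation 45 min; Technique: Membrane-potential fluorescent dye readout.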
NPY-Y2 antag = NPY-Y2 receptor antagonists, primary screen, cell-based; Neuropeptide Y receptor type 2 (Homo sapiens), P49146; NPY-Y2 expressing cells, antagonist mode; inhibition, % at 2.7 µM; 140,000 compounds, 0.99% hits; AID 793, 2007; in the data active means inhibition above about 17%;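 further: 0% = vehicle with agonist challenge and 100% = reference antagonist with challenge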
Target sequence (P49146 whole entry, looked up): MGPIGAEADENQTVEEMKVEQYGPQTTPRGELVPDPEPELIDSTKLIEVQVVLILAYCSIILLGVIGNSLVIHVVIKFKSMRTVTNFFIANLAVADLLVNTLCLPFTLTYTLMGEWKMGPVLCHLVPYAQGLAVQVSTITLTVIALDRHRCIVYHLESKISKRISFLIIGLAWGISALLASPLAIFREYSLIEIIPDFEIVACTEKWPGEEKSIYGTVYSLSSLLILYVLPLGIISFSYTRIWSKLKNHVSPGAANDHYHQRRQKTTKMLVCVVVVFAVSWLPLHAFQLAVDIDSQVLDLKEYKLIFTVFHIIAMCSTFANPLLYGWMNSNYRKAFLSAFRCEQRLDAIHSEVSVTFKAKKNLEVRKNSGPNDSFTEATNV
NPY-Y2 PAM-ag = NPY-Y2 potentiators or agonists, primary screen, cell-based; Neuropeptide Y receptor type 2 (Homo sapiens), P49146; cells expressing NPY-Y2, potentiator/agonist read-out; activation, % at 3.6 µM; 220,000 compounds, 0.45% hits; in the data active means activation above about 27%;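 further: cells stimulated with NPY near EC25 plus isoproterenol at EC100; 0% = vehicle plus submaximal agonist and 100% = vehicle plus saturating agonist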
EP2 antag = human EP2 receptor antagonists, primary screen, TR-FRET cAMP, C6 glioma cells; Prostaglandin E2 receptor EP2 subtype (Homo sapiens), P43116; C6 glioma cells expressing human EP2; cells stimulated with saturating PGE2; inhibition, % at 25 µM; 260,000 compounds, 0.52% hits;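 active means percent inhibition above 40 after rounding to a whole number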;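 further: rat C6 glioma host cells with rolipram phosphodiesterase inhibitor present; the protocol text gives 20 µM as final concentration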
Target sequence (P43116 whole entry, looked up): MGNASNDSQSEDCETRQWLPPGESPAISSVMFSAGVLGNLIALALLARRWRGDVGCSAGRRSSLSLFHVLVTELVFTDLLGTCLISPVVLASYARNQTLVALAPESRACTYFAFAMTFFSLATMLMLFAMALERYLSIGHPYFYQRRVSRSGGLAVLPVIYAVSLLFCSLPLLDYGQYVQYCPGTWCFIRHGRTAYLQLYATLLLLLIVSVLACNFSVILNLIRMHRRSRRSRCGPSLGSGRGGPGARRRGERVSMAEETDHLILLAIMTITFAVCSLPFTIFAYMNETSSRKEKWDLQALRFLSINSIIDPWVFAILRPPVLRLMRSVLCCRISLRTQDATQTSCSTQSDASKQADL
NPY1 pot ag = NPY-Y1 receptor potentiators or agonists, primary screen, cell-based; NPY-Y1 expressing cells, potentiator/agonist activation; 220,000 compounds, 0.37% hits; AID 1304, 2008; activation, % at 3.6 µM; Neuropeptide Y receptor type 1 (Homo sapiens), P25929; in the data active means activation above about 33%, passing the limit was not always enough;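 further: cells stimulated with NPY at EC10 then isoproterenol at EC100; 0% = low agonist plus stimulus and 100% = saturating agonist plus stimulus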
EP2 mod = EP2 receptor modulators, cAMP readout, primary screen, cell-based, HTRF cAMP, PGE2 stimulation; Prostaglandin E2 receptor EP2 subtype (Homo sapiens), P43116; EP2-expressing cells, cAMP HTRF FRET, PGE2 co-stimulation; induction, % at 25 µM; 260,000 compounds, 0.83% hits; AID 940, 2007;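 active means compounds whose cAMP rise, as percent of the full-agonist control response, exceeds 60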;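 further: rat C6 glioma line stably carrying human EP2 under a CMV promoter; the protocol text gives 20 µM as final concentration; 100% = response of wells given 1 µM PGE2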
Active calls of the source: *; nt = not tested or not shown; ! = a repeat was not active. This is a sample that favours compounds with a hit; in the whole collection about 2.8% have one here.

SMILES | NPY-Y1 antag | NPY-Y2 antag | NPY-Y2 PAM-ag | EP2 antag | NPY1 pot ag | EP2 mod
CN(C)S(=O)(=O)Oc1cccc(C(=O)Nc2ccc(Cl)c(Cl)c2)c1 | -7 | 3 | -16 | 40* | -28 | -63
CCOC(=O)C1CCCN(C(=O)Cn2sc3nc(C)cc(C)c3c2=O)C1 (centres undefined) | 7 | 2 | 0 | 115* | -2 | -15
N#CCn1cc(/C=C2\C(=O)NC(=O)N(c3ccc(Cl)cc3)C2=O)c2ccccc21 | nt | nt | nt | 84* | nt | -107
Cc1ccc(CC(=O)Nc2nnc(C)s2)cc1 | nt | nt | nt | 7 | nt | -16
CCOC(=O)/C(=C\c1cn(C)c2ccccc12)[N+](=O)[O-] | -2 | 0 | -1 | 42* | -23 | -90
O=S(=O)(c1ccc(C(F)(F)F)cc1)N1CCN(N2CCOCC2)CC1 | nt | nt | nt | 4 | nt | -21
CC(C)COC(=O)C(C)Nc1n[nH]c(=S)[nH]c1=O (centres undefined) | 1 | nt | -9 | 47* | 1 | -25
O=C(Nc1ccccc1)C1=C(c2ccccc2)S(=O)(=O)CCS1(=O)=O | -8 | nt | 45* | 46* | 64* | -89
COc1ccc(CCN(C)Cc2nc(-c3cnccn3)no2)cc1OC | nt | nt | -1 | 7 | 6 | 14
COc1ccc(CN2CCC(O)(c3ccccc3OC)CC2)cc1CO | nt | nt | nt | 5 | nt | 12
CCc1cc2cc3c(cc2nc1SCC(=O)Nc1cc(C)on1)OCO3 | 8 | 1 | -3 | 17 | -13 | 73*!
Cc1ccc(S(=O)(=O)NCCC(c2ccccc2)c2ccco2)cc1 (centres undefined) | 2 | 3 | 1 | 4 | 10 | 64*
COc1cc2c(cc1OC)-c1cc(=Nc3c(C)cc(C)cc3C)n(C)c(=O)n1CC2 | nt | nt | nt | 6 | nt | 67*
Cc1ccc(S(=O)(=O)NN2C(=O)/C(=C/c3cccn3C)SC2=S)cc1 | 28* | 9 | -26 | 7 | -42 | -3
CC(Oc1ccc(Cl)cc1)c1ccnn1S(=O)(=O)c1ccc(Cl)cc1 (centres undefined) | 21* | 22* | -20 | 11 | -9 | 14
COc1ccc(NC(=S)Nc2ccc3nsnc3c2)cc1 | 4 | -1 | 3 | 42* | -5 | -95
CCS(=O)(=O)Nc1ccc(C2=NN(C(=O)c3ccco3)C(c3cccc(F)c3)C2)cc1 (centres undefined) | -6 | nt | 35* | 8 | 35 | -41
COC(=O)c1cc2ccccn2c2c(C(=O)OC)c(C(=O)OC)cc1-2 | -4 | 0 | -10 | 41* | 7 | -35
CC1Cc2ccccc2N1Cc1nc2cc(Cl)ccc2c(=O)[nH]1 (centres undefined) | -1 | 1 | 61* | 14 | 65* | 22
CC(C)NCC(O)c1cc(O)cc(O)c1 (centres undefined) | nt | nt | nt | 21 | nt | 81*!
COc1ccc(C(O)c2coc3ccc(O)c(CN(C)C)c23)cc1 (centres undefined) | -21 | 3 | 100* | 19 | 107* | 0
COc1ccc(S(=O)(=O)N2CCC(C(=O)NC(C)C)CC2)cc1C | nt | nt | nt | 8 | nt | 0
O=C1NC(c2ccccc2Cl)C(C(=O)c2cccs2)=C1O (centres undefined) | nt | nt | nt | 10 | nt | 4
Cc1nc2sc(C#N)c(N)c2c2c1CCCC2 | 22* | 25* | -43 | 17 | -84 | nt
O=S1(=O)N=C(N/N=C/C=C/c2ccccc2)c2ccccc21 | 4 | 1 | -2 | 4 | -14 | -20
SMILES | NPY-Y1 antag | NPY-Y2 antag | NPY-Y2 PAM-ag | EP2 antag | NPY1 pot ag | EP2 mod
Nc1cc(=O)[nH]c2nnc(SCC(=O)Nc3ccc(Br)cc3)n12 | nt | nt | nt | 13 | nt | 37
COc1ccc(C(=O)NC(=S)Nc2ccc(S(=O)(=O)Nc3nc(C)cc(C)n3)cc2)cc1 | nt | nt | nt | 70* | nt | -98
COc1cccc(C2NC(=O)NC3=C2C(=O)N(CCO)C3)c1 (centres undefined) | nt | nt | nt | 14 | nt | -2
COc1ccc(-c2c[n+](CC(=O)c3ccccc3)c3n2CCCCC3)cc1 | nt | nt | 15 | 9 | 9 | -1
C[C@H]1O[C@H](O[C@@H]2[C@@H](O[C@H]3CC[C@@]4(C)C(CC[C@]5(C)C4CC=C4[C@@H]6CC(C)(C)CC[C@]6(C(=O)O)CC[C@]45C)[C@]3(C)CO)OC[C@@H](O)[C@H]2O)[C@@H](O)[C@H](O)[C@@H]1O (some centres undefined) | nt | nt | nt | 13 | nt | 13
CCn1c(=O)c(C(=O)NCc2ccc(OC)c(OC)c2)c(O)c2ccccc21 | -1 | 0 | 8 | 10 | -2 | 61*!
CCn1ncc(CN(Cc2ccc(OC)cc2OC)CC2CCCO2)c1C (centres undefined) | nt | nt | nt | 7 | nt | 10
O=C(c1ccn[nH]1)N1CCN(c2ncnc3sc4c(c23)CCCC4)CC1 | nt | nt | nt | 8 | nt | -10
CC(=O)Oc1c(C)cc(Cl)cc1C(=O)Nc1ccc([N+](=O)[O-])cc1Cl | 16 | 20* | 25 | 7 | -49 | -7
CC(C)c1nc2ccccc2c2nn(Cc3cc4c(cc3Cl)OCO4)c(=O)n12 | nt | nt | nt | 6 | nt | -45
O=c1[nH]c(/C=C/c2ccccc2)nc(O)c1[N+](=O)[O-] | nt | nt | nt | 20 | nt | -3
COc1ccc(-n2c(SCC(=O)Nc3ccc(C)c(C)c3)nnc2-c2cccnc2)cc1 | nt | nt | nt | 18 | nt | -24
CCOC(=O)C1CCN(c2ncnc3c2oc2ccc(Cl)cc23)CC1 | 18 | 19* | -20 | 15 | -61 | -34
Cc1c(/C(Cc2ccccc2)=N/O)c2ccccc2n1C | 1 | 2 | 9 | 1 | -9 | 63*
Cc1ccc(C2CC3CCC(C2)N3C(=O)c2ccco2)cc1 (centres undefined) | nt | nt | nt | nt | nt | -69
CC1CCN(C(=O)CSc2nc(COc3ccccc3)nc3ccccc23)CC1 | nt | nt | nt | 9 | nt | 81*
O=C(O)CSc1cc(C(=O)c2ccccc2O)cn2c(=O)c3c(-c4ccccc4)csc3nc12 | 3 | nt | -10 | 8 | 3 | 61*
CC(C)CN1Cc2cccc(C(=O)N3C4CCC3CC(c3ccc(F)cc3)C4)c2C1=O (centres undefined) | nt | nt | nt | 9 | nt | -63
C=C[C@]1(C)C[C@H](OC(=O)CO)[C@]2(C)C3C(=O)CC[C@]3(CC[C@H]2C)[C@H](C)[C@H]1O (some centres undefined) | nt | nt | nt | 56* | nt | -9
COc1cccc(C(C(=O)NC2CCCC2)N(C(=O)c2ccco2)c2ccccc2Cl)c1OC (centres undefined) | nt | nt | nt | 5 | nt | 11
Cc1nc2cc(N3CCC(C)CC3)c(NC(=O)C3CC3)cc2c(=O)n1Cc1ccccc1 | nt | nt | nt | 12 | nt | 34
CCCc1cc(C(=O)OC)c(NC(=O)OCC)s1 | -6 | -1 | 8 | 1 | 12 | 63*
CCC(=O)N(CCC(c1ccco1)c1ccccc1OC)Cc1cccs1 (centres undefined) | 25* | 22* | 1 | 7 | -3 | 47
Cc1ccc2nc(-c3ccc(NC(=O)c4ccc(N)cc4)c(S(=O)(=O)O)c3)sc2c1 | nt | nt | nt | 46* | nt | -12
